Measured values reported in ChEMBL document CHEMBL4043093, “2-Oxo-3, 4-dihydropyrimido[4, 5-d]pyrimidinyl derivatives as new irreversible pan fibroblast growth factor receptor (FGFR) inhibitors” (Eur J Med Chem, 2017).

Key:
[1] = tested on: Tyrosine-protein kinase ABL1 (Homo sapiens), P00519 [F317I]; experiment: Inhibition of human non-phosphorylated ABL1 F317I mutant (S229 to K512 residues) expressed in HEK293 cells assessed as residual activity at 1000 nM after 30 mins by Kinomescan method relative to control; format: cell-based
Method in brief: (§1)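 KINOMEscan binding panel of 456 kinases, with the test compound at a single concentration of 1 µM. Read-out is Percent Control.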

[2] = molecular target: Cyclin-dependent kinase-like 3 (Homo sapiens) (UniProt Q8IVW4); experiment: Inhibition of wild-type human partial length CDKL3 (M1 to D327 residues) expressed in Escherichia coli BL21 assessed as residual activity at 1000 nM after 30 mins by Kinomescan method relative to control
[3] = molecular target: Serine/threonine-protein kinase Chk1 (Homo sapiens) (UniProt O14757); experiment: Inhibition of wild-type human partial length CHEK1 (M1 to G289 residues) expressed in Escherichia coli BL21 assessed as residual activity at 1000 nM after 30 mins by Kinomescan method relative to control
[4] = species on record: Homo sapiens; experiment: Inhibition of human partial length FLT3 ITD mutant expressed in Escherichia coli BL21 assessed as residual activity at 1000 nM after 30 mins by Kinomescan method relative to control; method in brief: as §1
[5] = molecular target: Cyclin-G-associated kinase (Homo sapiens) (UniProt O14976); experiment: Inhibition of wild-type human partial length GAK (G13 to Y338 residues) expressed in Escherichia coli BL21 assessed as residual activity at 1000 nM after 30 mins by Kinomescan method relative to control
[6] = molecular target: Interleukin-1 receptor-associated kinase 1 (Homo sapiens) (UniProt P51617); experiment: Inhibition of wild-type human partial length IRAK1 (R194 to S712 residues) expressed in HEK293 cells assessed as residual activity at 1000 nM after 30 mins by Kinomescan method relative to control; format: cell-based
[7] = molecular target: Mitogen-activated protein kinase 10 (Homo sapiens) (UniProt P53779); experiment: Inhibition of wild-type human partial length JNK3 (V28 to Q422 residues) expressed in HEK293 cells assessed as residual activity at 1000 nM after 30 mins by Kinomescan method relative to control; format: cell-based
[8] = tested on: Mast/stem cell growth factor receptor Kit (Homo sapiens), P10721 [D816V]; experiment: Inhibition of human partial length KIT D816V mutant (I571 to D952 residues) expressed in Escherichia coli BL21 assessed as residual activity at 1000 nM after 30 mins by Kinomescan method relative to control; method in brief: as §1
[9] = tested on: Mast/stem cell growth factor receptor Kit (Homo sapiens), P10721 [L576P]; experiment: Inhibition of human partial length KIT L576P mutant (Y545 to D952 residues) expressed in Escherichia coli BL21 assessed as residual activity at 1000 nM after 30 mins by Kinomescan method relative to control; method in brief: as §1
[10] = molecular target: Dual specificity mitogen-activated protein kinase kinase 5 (Homo sapiens) (UniProt Q13163); experiment: Inhibition of wild-type human partial length MEK5 (L98 to P448 residues) expressed in HEK293 cells assessed as residual activity at 1000 nM after 30 mins by Kinomescan method relative to control; format: cell-based
[11] = molecular target: Serine/threonine-protein kinase MRCK alpha (Homo sapiens) (UniProt Q5VT25); experiment: Inhibition of wild-type human partial length MRCKA (L57 to V418 residues) expressed in Escherichia coli BL21 assessed as residual activity at 1000 nM after 30 mins by Kinomescan method relative to control
[12] = molecular target: Serine/threonine-protein kinase Nek11 (Homo sapiens) (UniProt Q8NG66); experiment: Inhibition of wild-type human partial length NEK11 (M1 to E313 residues) expressed in HEK293 cells assessed as residual activity at 1000 nM after 30 mins by Kinomescan method relative to control; format: cell-based
[13] = molecular target: Serine/threonine-protein kinase PAK 3 (Homo sapiens) (UniProt O75914); experiment: Inhibition of wild-type human full length PAK3 (M1 to R544 residues) expressed in Escherichia coli BL21 assessed as residual activity at 1000 nM after 30 mins by Kinomescan method relative to control
Method in brief: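 Single-concentration screen at 1 µM across a 456-kinase KINOMEscan panel. The read-out is Percent Control for each kinase.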

[14] = molecular target: Serine/threonine-protein kinase PAK 6 (Homo sapiens) (UniProt Q9NQU5); experiment: Inhibition of wild-type human partial length PAK6 (N298 to C681 residues) expressed in Escherichia coli BL21 assessed as residual activity at 1000 nM after 30 mins by Kinomescan method relative to control
[15] = molecular target: Serine/threonine-protein kinase PLK2 (Homo sapiens) (UniProt Q9NYY3); experiment: Inhibition of wild-type human partial length PLK2 (H58 to F354 residues) expressed in HEK293 cells assessed as residual activity at 1000 nM after 30 mins by Kinomescan method relative to control; format: cell-based
[16] = molecular target: Protein kinase C iota type (Homo sapiens) (UniProt P41743); experiment: Inhibition of wild-type human partial length PRKCI (H215 to V587 residues) expressed in HEK293 cells assessed as residual activity at 1000 nM after 30 mins by Kinomescan method relative to control; format: cell-based
[17] = molecular target: cAMP-dependent protein kinase catalytic subunit PRKX (Homo sapiens) (UniProt P51817); experiment: Inhibition of wild-type human partial length PRKX (M1 to F358 residues) expressed in Escherichia coli BL21 assessed as residual activity at 1000 nM after 30 mins by Kinomescan method relative to control
[18] = molecular target: Serine/threonine-protein kinase SIK2 (Homo sapiens) (UniProt Q9H0K1); experiment: Inhibition of wild-type human full length SIK2 (M1 to N926 residues) expressed in Escherichia coli BL21 assessed as residual activity at 1000 nM after 30 mins by Kinomescan method relative to control
[19] = molecular target: Tyrosine-protein kinase SYK (Homo sapiens) (UniProt P43405); experiment: Inhibition of wild-type human partial length SYK (D354 to N635 residues) expressed in Escherichia coli BL21 assessed as residual activity at 1000 nM after 30 mins by Kinomescan method relative to control
[20] = molecular target: Serine/threonine-protein kinase TAO2 (Homo sapiens) (UniProt Q9UL54); experiment: Inhibition of wild-type human partial length TAOK2 (M1 to A320 residues) expressed in HEK293 cells assessed as residual activity at 1000 nM after 30 mins by Kinomescan method relative to control; format: cell-based
[21] = molecular target: Activated CDC42 kinase 1 (Homo sapiens) (UniProt Q07912); experiment: Inhibition of wild-type human partial length TNK2 (S159 to D474 residues) expressed in Escherichia coli BL21 assessed as residual activity at 1000 nM after 30 mins by Kinomescan method relative to control
[22] = molecular target: Serine/threonine-protein kinase 32B (Homo sapiens) (UniProt Q9NY57); experiment: Inhibition of wild-type human full length YANK2 (M1 to S414 residues) expressed in Escherichia coli BL21 assessed as residual activity at 1000 nM after 30 mins by Kinomescan method relative to control

Protein kinase C iota type (Homo sapiens), sequence (P41743 whole entry, the tested form may be a part): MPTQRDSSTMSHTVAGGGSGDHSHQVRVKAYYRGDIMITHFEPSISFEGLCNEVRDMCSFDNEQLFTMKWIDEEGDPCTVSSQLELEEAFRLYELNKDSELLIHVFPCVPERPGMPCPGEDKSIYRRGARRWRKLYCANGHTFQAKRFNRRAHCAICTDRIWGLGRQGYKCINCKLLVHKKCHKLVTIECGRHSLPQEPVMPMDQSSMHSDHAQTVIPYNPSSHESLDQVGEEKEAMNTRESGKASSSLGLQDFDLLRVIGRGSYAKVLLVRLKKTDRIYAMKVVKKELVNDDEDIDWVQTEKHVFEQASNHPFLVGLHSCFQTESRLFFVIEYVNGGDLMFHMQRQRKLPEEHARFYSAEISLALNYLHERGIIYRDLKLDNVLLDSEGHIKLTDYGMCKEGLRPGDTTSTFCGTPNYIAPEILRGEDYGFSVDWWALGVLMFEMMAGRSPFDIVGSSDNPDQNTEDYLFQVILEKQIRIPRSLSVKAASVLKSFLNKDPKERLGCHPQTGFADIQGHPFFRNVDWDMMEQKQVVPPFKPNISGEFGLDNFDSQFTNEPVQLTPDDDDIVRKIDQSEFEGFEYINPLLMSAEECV
Serine/threonine-protein kinase TAO2 (Homo sapiens), sequence (Q9UL54 whole entry, the tested form may be a part): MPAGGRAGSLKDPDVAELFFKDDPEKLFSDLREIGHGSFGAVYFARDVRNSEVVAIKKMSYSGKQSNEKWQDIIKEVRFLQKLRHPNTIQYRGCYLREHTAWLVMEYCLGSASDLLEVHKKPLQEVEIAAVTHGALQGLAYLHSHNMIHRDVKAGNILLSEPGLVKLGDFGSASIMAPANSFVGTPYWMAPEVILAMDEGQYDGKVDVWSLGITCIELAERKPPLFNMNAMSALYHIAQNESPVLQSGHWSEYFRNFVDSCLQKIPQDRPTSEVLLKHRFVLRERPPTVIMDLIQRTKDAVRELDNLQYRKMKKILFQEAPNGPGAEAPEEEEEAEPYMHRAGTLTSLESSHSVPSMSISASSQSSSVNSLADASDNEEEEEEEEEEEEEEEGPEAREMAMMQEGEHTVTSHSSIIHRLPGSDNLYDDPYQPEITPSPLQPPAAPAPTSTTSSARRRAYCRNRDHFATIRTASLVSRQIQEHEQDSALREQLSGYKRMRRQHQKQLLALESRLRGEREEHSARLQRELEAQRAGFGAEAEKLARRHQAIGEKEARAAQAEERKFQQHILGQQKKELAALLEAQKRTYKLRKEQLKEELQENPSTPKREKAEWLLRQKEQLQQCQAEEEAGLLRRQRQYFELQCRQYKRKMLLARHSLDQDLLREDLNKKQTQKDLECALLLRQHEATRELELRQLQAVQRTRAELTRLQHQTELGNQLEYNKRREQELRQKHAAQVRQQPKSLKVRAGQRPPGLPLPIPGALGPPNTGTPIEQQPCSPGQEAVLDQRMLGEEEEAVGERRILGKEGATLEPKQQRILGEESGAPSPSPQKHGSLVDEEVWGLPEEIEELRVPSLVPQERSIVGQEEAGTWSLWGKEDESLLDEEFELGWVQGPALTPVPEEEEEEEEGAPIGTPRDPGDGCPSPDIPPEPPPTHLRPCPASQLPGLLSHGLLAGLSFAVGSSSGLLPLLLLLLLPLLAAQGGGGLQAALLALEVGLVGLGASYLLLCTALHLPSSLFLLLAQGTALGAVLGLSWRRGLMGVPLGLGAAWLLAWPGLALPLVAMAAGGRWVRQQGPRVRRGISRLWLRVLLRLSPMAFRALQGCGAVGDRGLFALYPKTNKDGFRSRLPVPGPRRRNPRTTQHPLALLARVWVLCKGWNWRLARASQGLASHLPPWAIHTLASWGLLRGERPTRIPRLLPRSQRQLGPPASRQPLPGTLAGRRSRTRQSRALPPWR
Serine/threonine-protein kinase SIK2 (Homo sapiens), sequence (Q9H0K1 whole entry, looked up, the tested form may be a part): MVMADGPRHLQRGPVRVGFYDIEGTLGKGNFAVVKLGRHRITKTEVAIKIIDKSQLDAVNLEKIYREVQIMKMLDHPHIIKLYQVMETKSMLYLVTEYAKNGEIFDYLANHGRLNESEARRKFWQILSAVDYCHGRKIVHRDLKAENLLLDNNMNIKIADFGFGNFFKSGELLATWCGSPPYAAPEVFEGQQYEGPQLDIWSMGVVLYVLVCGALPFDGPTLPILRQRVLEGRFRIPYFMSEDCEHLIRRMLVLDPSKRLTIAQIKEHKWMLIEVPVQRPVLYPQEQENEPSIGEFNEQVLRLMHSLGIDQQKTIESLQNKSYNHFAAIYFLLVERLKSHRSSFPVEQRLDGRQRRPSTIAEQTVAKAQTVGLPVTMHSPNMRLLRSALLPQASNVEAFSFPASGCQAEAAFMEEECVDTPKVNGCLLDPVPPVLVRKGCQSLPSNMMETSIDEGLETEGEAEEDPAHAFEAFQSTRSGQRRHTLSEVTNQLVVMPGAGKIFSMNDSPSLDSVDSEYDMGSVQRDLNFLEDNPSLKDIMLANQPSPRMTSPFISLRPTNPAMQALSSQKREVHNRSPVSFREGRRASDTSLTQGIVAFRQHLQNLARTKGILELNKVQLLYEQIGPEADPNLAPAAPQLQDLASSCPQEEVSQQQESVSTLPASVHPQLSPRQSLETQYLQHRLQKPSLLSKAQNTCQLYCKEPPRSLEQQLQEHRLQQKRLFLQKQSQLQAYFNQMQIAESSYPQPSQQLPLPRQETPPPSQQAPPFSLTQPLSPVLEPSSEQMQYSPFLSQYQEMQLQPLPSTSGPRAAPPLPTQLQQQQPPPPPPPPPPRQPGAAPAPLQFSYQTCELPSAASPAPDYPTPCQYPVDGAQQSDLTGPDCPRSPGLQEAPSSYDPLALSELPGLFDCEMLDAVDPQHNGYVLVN
Serine/threonine-protein kinase Chk1 (Homo sapiens), sequence (O14757 whole entry, the tested form may be a part): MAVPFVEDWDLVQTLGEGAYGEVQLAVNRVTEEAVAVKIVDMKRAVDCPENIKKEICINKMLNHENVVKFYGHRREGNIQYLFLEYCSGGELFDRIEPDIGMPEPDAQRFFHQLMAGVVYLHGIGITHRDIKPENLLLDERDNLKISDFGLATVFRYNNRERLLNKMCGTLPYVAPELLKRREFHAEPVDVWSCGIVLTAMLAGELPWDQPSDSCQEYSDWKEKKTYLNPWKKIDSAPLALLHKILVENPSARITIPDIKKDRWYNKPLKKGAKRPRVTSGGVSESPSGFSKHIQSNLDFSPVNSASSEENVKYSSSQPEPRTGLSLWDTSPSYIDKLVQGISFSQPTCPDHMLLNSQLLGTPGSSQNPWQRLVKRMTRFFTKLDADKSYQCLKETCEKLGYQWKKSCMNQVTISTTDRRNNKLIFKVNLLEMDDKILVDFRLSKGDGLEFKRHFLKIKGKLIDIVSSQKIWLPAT
Dual specificity mitogen-activated protein kinase kinase 5 (Homo sapiens), sequence (Q13163 whole entry, the tested form may be a part): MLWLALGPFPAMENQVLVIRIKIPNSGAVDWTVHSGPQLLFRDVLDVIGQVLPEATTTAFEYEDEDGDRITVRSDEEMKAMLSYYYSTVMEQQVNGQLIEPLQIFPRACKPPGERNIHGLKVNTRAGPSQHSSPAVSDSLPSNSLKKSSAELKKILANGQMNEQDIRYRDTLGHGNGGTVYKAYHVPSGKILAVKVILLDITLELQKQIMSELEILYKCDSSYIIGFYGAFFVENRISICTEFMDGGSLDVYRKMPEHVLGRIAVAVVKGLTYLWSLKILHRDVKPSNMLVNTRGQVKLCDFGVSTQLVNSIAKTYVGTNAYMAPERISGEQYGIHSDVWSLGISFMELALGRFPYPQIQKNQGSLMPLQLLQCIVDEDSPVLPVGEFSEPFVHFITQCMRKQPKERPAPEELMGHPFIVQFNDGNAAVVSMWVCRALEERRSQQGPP
Cyclin-dependent kinase-like 3 (Homo sapiens), sequence (Q8IVW4 whole entry, looked up, the tested form may be a part): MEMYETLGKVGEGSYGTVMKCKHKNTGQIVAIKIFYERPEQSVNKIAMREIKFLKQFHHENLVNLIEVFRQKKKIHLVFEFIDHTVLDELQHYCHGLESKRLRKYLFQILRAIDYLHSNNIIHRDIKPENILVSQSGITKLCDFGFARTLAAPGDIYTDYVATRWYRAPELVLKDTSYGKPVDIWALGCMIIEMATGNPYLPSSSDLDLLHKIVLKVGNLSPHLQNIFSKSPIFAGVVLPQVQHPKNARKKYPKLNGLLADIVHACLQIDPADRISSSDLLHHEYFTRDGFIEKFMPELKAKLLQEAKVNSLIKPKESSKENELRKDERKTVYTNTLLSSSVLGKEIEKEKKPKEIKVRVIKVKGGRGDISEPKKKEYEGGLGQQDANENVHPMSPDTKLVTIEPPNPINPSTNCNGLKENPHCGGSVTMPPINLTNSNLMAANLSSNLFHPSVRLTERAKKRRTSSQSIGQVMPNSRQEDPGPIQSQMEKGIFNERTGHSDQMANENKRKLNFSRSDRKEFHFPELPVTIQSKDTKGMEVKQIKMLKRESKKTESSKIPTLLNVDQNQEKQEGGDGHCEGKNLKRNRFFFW
Mitogen-activated protein kinase 10 (Homo sapiens), sequence (P53779 whole entry, the tested form may be a part): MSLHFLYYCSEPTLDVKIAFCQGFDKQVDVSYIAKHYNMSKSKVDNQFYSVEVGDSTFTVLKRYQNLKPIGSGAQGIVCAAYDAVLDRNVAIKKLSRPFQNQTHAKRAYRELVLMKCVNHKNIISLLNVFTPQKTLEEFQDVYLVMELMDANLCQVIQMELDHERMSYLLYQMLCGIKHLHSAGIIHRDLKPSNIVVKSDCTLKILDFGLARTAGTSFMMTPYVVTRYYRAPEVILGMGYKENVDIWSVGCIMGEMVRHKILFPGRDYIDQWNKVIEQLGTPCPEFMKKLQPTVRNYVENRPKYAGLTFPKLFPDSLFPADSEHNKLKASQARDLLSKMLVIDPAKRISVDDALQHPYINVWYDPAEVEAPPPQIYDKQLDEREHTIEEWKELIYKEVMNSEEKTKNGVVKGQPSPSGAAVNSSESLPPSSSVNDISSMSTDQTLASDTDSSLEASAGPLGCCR

COc1cc(OC)c(Cl)c(N2Cc3cnc(Nc4ccc(F)cc4)nc3N(C3CCN(C(=O)/C=C/CN(C)C)CC3)C2=O)c1Cl
Activity [1]: 100%
Activity [2]: 89%
Activity [3]: 100%
Activity [4]: 78%
Activity [5]: 96%
Activity [6]: 98%
Activity [7]: 100%
Activity [8]: 41%
Activity [9]: 2.6%
Activity [10]: 90%
Activity [11]: 98%
Activity [12]: 100%
Activity [13]: 99%
Activity [14]: 100%
Activity [15]: 100%
Activity [16]: 100%
Activity [17]: 100%
Activity [18]: 89%
Activity [19]: 100%
Activity [20]: 6.2%
Activity [21]: 100%
Activity [22]: 83%
